Source: PubChem BioAssay AID463111 (Johns Hopkins Ion Channel Center, 2010)
Screen size: about 310,000 compounds; about 2,800 (0.9%) were called active.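 Rule for the calls: active = B-score of the integrated calcium signal more than 4 SD below the library mean, with starting fluorescence not abnormally high; inactive = the rest.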 The full list was thinned out, with actives kept by preference.

Test: enhancers of RGS4 function in calcium signaling – cell-based, HEK293 M3R inducible RGS4, calcium flux, primary screen (AID 463111);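 for B-score: negative B-score means reduced calcium response which marks RGS4 activation or potentiation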
Conditions: HEK293 M3R/inducible RGS4, carbachol calcium flux Fluo4, at 10 µM; active compounds read low
Summary of the method: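 Also added: carbachol at ECmax as muscarinic agonist stimulus; Assay system: HEK293 cells with stable M3R and inducible RGS4; Timing: overnight RGS4 induction, 30 min dye load 37 °C, 20 min compound RT; Measured by: Fluo4-AM (2 µM) calcium-flux fluorescence, kinetic read.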

B-score, active:
COc1ccccc1C(CNC(=O)c1cccc(NS(=O)(=O)c2ccc(Br)cc2)c1)N(C)C (configuration not stated) -8.15, CCN1CCN(c2ccc([N+](=O)[O-])cc2C(=O)c2ccc(Cl)cc2)CC1 -7.47, CCN1CCN(CCNC(=O)c2ccc(/C=C3/Sc4ccccc4N(Cc4cccc(C)c4)C3=O)cc2)CC1 -9.47, COc1ccc(-c2cc(C(=O)N(C)Cc3ccc(OC)c(OC)c3OC)c3ccccc3n2)cc1OC -8.8, Clc1ccc(COn2c(-c3ccc(Cl)cc3Cl)nc3ncccc32)cc1 -8.26

B-score, inactive:
COc1cccc(CNc2nc3nc4c(c(=O)n3[nH]2)CCC4)c1, Cc1ccccc1-n1nc(SCC(=O)O)sc1=S, C=CCN(N=Nc1cccc([N+](=O)[O-])c1)c1cccc([N+](=O)[O-])c1, COc1cccc(NC(=O)CN2CCN(c3nc(-c4cccc(OC)c4)cs3)CC2)c1, Cc1ccc(CNC(=O)Cn2cnc(S(=O)(=O)N3CCCCC3)c2)o1, CCOc1ccc(N(C)S(=O)(=O)c2cnc[nH]2)cc1, Cc1cc(-c2nnc(SCC(=O)Nc3ccc(F)cc3)n2N)n[nH]1, COC(=O)c1ccc(COc2ccc(/C=C/C(=O)c3ccc(OC)c(CSCC(=O)O)c3)cc2OC)cc1, CCCCOc1ccc(N(CC(=O)NCC2CCCO2)C(=O)CCC(=O)Nc2cc(C)ccn2)cc1 (configuration not stated), CC(CCc1ccccc1)NC(=O)COC(=O)c1ccc(F)cc1 (configuration not stated), CC1CN(/C=C/C(=O)C(F)(F)F)CC(C)O1 (configuration not stated), Cc1cc(C)c2nc(-c3ccco3)cc(C(=O)O)c2c1, Cc1ccc(C)c(N2CCN(C(=O)Cn3ncn4cccc4c3=O)CC2)c1, COc1ccc(C(=O)Oc2ccc(-c3nnco3)cc2)cc1S(=O)(=O)N1CCOCC1, O=C(Nc1nccs1)C1CCN(S(=O)(=O)c2ccc(Cl)c(C(F)(F)F)c2)CC1, O=c1cc(CO)oc(C(Nc2cccc([N+](=O)[O-])c2)c2ccccn2)c1O (configuration not stated), CCCCn1c(N)c(N(CC)C(=O)c2ccc(N(C)S(=O)(=O)c3ccc(C)cc3)cc2)c(=O)[nH]c1=O, CC(C)(c1ccccc1)c1ccc(OCCN2CCCC2)cc1, CCOC(=O)C1(Cc2ccccc2C)CCCN(C(=O)c2ccc(COC)o2)C1 (configuration not stated), CCOc1ccc(N2C(=O)Nc3ccccc3C2(O)C(=O)NCc2ccco2)cc1 (configuration not stated), Cc1cc(Cl)ccc1OCc1nc(-c2ccncc2)no1, COc1ccc(NS(=O)(=O)c2ccc(N3CCN(CCO)CC3)c([N+](=O)[O-])c2)cc1
